Assay outcomes (PubChem BioAssay)
Sampled rows, rich in hits. Any-hit rate of the full collection: about 3.2%.
Cneo AK release: Cryptococcus neoformans lysis via adenylate kinase release. C. neoformans lysis, adenylate kinase release luminescence, 4 h; normalised: neutral wells 0, clomiphene wells 100. lysis activity, % at 15 µM. hit rate 0.2% among 360,000. AID 651654;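 active = mean lysis activity across replicates of at least 80%, whatever share of replicates individually reach that level; inactive = mean lysis activity below 80%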
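Schedule: static 4 h at 37 °C with compound, 1 h detection; system: C. neoformans cells; benchmarks: Clomiphene as positive control; buffer or medium: fresh YPD medium; measure: luminescence rise reflecting yeast cell lysis; measured by: luminescent adenylate kinase detection reagent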
PfHsp90 set2: inhibits growth of yeast expressing Plasmodium falciparum Hsp90; S. cerevisiae expressing PfHsp90, BacTiter-Glo ATP, 48 h; yeast lacking PDR1 and PDR3 efflux regulators; inhibition, % at 9.4 µM; hit rate 0.32% among 310,000;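 active = every replicate shows inhibition above about 80%, whatever the replicate mean, limit read from the data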;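 note: 0% = DMSO neutral controls and 100% = 20 µM radicicol positive controls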
rRNA inh HTS: inhibitors of bacterial rRNA selective over humanized ribosomes; E. coli WT GFP vs humanized-ribosome RFP mutants, fluorescence, 24 h; stronger effect = lower value; DMSO median 0, no signal -100; GFP signal change (wild-type ribosome), % (no concentration beside the values); hit rate 1.6% among 350,000; AID 720706;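 active = significant combined selectivity score with lowered wild-type GFP, culture density cut under 30%, mutant RFP and density less affected; inactive = any of these conditions unmet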
DENV2 CPE rescue: protects cells from dengue virus 2 cytopathic effect; hit rate 1.7% among 350,000; AID 651640; CPE inhibition, % at 9.99 µM; DENV2-infected cells, cytopathic effect rescue, plate reader; in the data active = CPE inhibition above about 20%, passing the limit was not always enough; tested in BHK-21 cells;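 note: 0% = median of neutral control wells and 100% = median of positive control wells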
MLL AF4-AF9 inh: MLL-AF4/AF9 protein interaction inhibition; inhibition, % at 10 µM; P42568; AlphaScreen, biotin-AF4 peptide binding to FLAG-AF9; hit rate 0.47% among 350,000;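 active = every replicate reaching a set inhibition limit, whatever the replicate mean, cut at about 25% in these data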;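 note: 0% = plate neutral control median and 100% = total signal loss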
S100A4 MyoIIA: blocks human S100A4 binding to myosin IIA peptide | hit rate 0.14% among 360,000 | S100A4/TAMRA-MyoIIA peptide fluorescence polarization | P26447 | inhibition, % at 10.7 µM;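 active = mean inhibition of at least 70% across replicates, with every replicate also reaching that level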
Target sequence (P26447 whole entry, looked up): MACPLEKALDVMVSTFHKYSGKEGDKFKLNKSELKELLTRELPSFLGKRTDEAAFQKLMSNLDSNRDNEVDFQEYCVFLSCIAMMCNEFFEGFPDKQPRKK
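Material: S100A4 monomer protein / Buffer or medium: 50 mM HEPES pH 7.2, 10 mM CaCl2, 100 mM KCl / Times: 5 min incubation before reading / Benchmarks: neutral control DMSO, positive control TFP / Reagent: labelled myosin peptide probe, 5 nM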
Starred values were filed as active, the others as inactive; ? = inconclusive; · = no result given.

SMILES	Cneo AK release	PfHsp90 set2	rRNA inh HTS	DENV2 CPE rescue	MLL AF4-AF9 inh	S100A4 MyoIIA
O=C(Nc1ccc(Cl)c(Cl)c1)N[C@@H]1CC[C@H](CCn2cc(C3CCCCC3)nn2)O[C@H]1CO	0	·	-46*	11	3	30
C/C(=N\NC(=O)c1c[nH]c2ccccc12)c1ccccn1	·	37	-15	1	2	-4
CC(C)CCCN1CCN=C1Nc1ccccc1	1	6	8	27*	4	-2
CCCOc1ccccc1OCC(=O)Nc1ccc(S(=O)(=O)N2CCCC2)cc1	-3	6	-8	-5	-1	-2
Cc1noc(C)c1NC(=O)Nc1cccc2c1O[C@@H](CN(C)C(=O)Nc1cccc3ccccc13)[C@@H](C)CN([C@@H](C)CO)C2=O	1	·	-8	-1	3	4
C=CC(=O)N1C/C(=C/c2ccccc2)C(=O)/C(=C\c2ccccc2)C1	·	-18	-44*	?	8	-1
Cc1ccc(OCC(=O)NC2CCSc3ccccc32)cc1 (configuration not stated)	-1	·	-7	26*	7	2
COc1cc2cc(CCO)oc(=O)c2cc1OC	3	7	-9	89*	-5	15
CN1c2ccc(C3=CCCCC3)cc2[C@@H]2[C@@H](CCN2C(=O)C2CCCCC2)[C@@H]1CO	·	·	·	10	?	4
CC1CC1C(=O)OCC(=O)Nc1ccc(N=Nc2ccccc2)cc1 (configuration not stated)	·	28	-18*	-2	3	6
Cc1occc1-c1nnc(-c2cc([N+](=O)[O-])cc([N+](=O)[O-])c2)o1	·	106*	11	3	1	2
Cc1ccc(S(=O)(=O)N2CCCNCC2)cc1	-2	-8	7	23*	3	-10
COc1ccc(-c2noc(CSc3nnc(Cc4ccccc4)n3-c3cccc(C)c3)n2)cc1OC	-2	·	-26*	-6	-2	-7
C[C@H](CO)N1C[C@H](C)[C@H](CN(C)Cc2ccc(-c3ccccc3)cc2)Oc2c(NC(=O)c3nc4ccccc4s3)cccc2C1=O	3	·	2	41*	2	-30
O=C(NNC(=O)c1cc2ccccc2o1)c1ccncc1	0	-3	-2	-2	4	-11
COc1ccc(C(C)=O)cc1CSc1nnc(C)n1-c1ccccc1	-4	-1	·	·	·	·
Oc1ccc(C[C@@H]2CNCCN2CCc2cc(C(F)(F)F)cc(C(F)(F)F)c2)cc1	19	12	-55	15	8	-2
CCOC(=O)C1=C(c2ccccc2)OC(N)=C(C#N)C1c1cccs1 (configuration not stated)	0	·	·	·	·	·
Cc1ccccc1CSCC(=O)Nc1ccccc1Br	-3	10	-23*	-4	1	3
Cc1ccccc1OCCNC(=O)c1ccccc1Sc1ccccc1C#N	1	3	·	·	·	·
COc1ccc(S(=O)(=O)N(C)C[C@@H]2Oc3ccc(NC(=O)CCC(F)(F)F)cc3CC(=O)N([C@H](C)CO)C[C@H]2C)cc1	28	·	0	2	-2	0
O=C(O)c1cccc(-c2csc(C(O)c3ccc(F)c(F)c3)n2)c1 (configuration not stated)	1	·	-4	41*	1	-4
CNC(=O)C[C@@H]1CC[C@H]2[C@H](COc3ccc(NC(=O)C4CCCCC4)cc3C(=O)N2C)O1	-1	·	2	10	-1	5
